# Reference: ChEMBL document CHEMBL1153629, “Antitumor activity of deoxypodophyllotoxin isolated from Anthriscus sylvestris: Induction of G2/M cell cycle arrest and caspase-dependent apoptosis” (2009)
# The source made the active and inactive calls. No cut-off for these calls is given here.
# Key:
# [1] = Inhibition of tubulin polymerization by turbidity assay
# How it was run: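 Turbidity assay: tubulin in reaction buffer with GTP at 37 °C, test agent at 0.25 and 0.50 µM, taxol 0.1 µM as positive control. A340 read every 30 s for 60 min with gentle plate agitation.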
# [2] = test system: HeLa; assay: Antiproliferative activity against human HeLa cells at 0.1 uM after 24 hrs; assay type: functional, cell-based
# How it was run: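 HeLa cells grown in DMEM with FBS were seeded in 96-well plates and exposed for 12, 24 or 48 h to compound dissolved in DMSO (final DMSO under 0.1%). WST-8 (Cell Counting Kit-8) was added, and OD at 450 nm was read after 30 min. Survival was expressed as % of untreated control, in triplicate, with two further independent experiments.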
# [3] = test system: HeLa; assay: Induction of apoptosis in human HeLa cells assessed as caspase 7 cleavage at 0.5 uM; assay type: functional, cell-based; conditions: TDE = time-dependent effect
# How it was run: (§1)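 HeLa cells treated with 0.5 µM for 0–48 h (sampled at 0, 3, 6, 12, 24, 48 h). Whole-cell lysates made in 20 mM HEPES pH 7.2, 1% Triton X-100, 10% glycerol, 150 mM NaCl, leupeptin, 1 mM PMSF. Lysates run on SDS–PAGE, immunoblotted with the indicated antibodies, GAPDH as loading control.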
# [4] = test system: HeLa; assay: Cell cycle arrest in human HeLa cells assessed as accumulation at G2 phase at 0.5 uM after 12 hrs using propidium iodide staining by FACS analysis; assay type: functional
# How it was run: (§2)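 HeLa cells grown in DMEM/FBS, 24 h to adhere, then given 0.5 µM from DMSO stock (DMSO <0.1% in medium). Harvested at 0, 12, 24 and 48 h, PBS-washed and fixed in 70% ethanol. Stained with 50 µg/ml propidium iodide plus 100 µg/ml RNase A at 37 °C in the dark for ≥3 h. Read by flow cytometry; sub-G1 fraction scored as apoptotic.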
# [5] = test system: HeLa; assay: Antiproliferative activity against human HeLa cells at 0.25 uM after 24 hrs; assay type: functional, cell-based
# How it was run: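 HeLa cells in 96-well culture, treated for 12, 24 and 48 h, done in triplicate; after treatment, incubated 24 h more at 37 °C, 5% CO2. WST-8 (Cell Counting Kit-8) added, OD read at 450 nm after 30 min. Survival expressed relative to untreated cells; two further independent experiments.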
# [6] = test system: HeLa; assay: Cell cycle arrest in human HeLa cells assessed as accumulation at G1 phase at 0.5 uM after 12 hrs using propidium iodide staining by FACS analysis; assay type: functional; how it was run: as §2
# [7] = test system: HeLa; assay: Cell cycle arrest at G2/M phase in human HeLa cells assessed as increase in cyclin B1 expression at 0.5 uM after 3 to 24 hrs by Western blot analysis; assay type: functional, cell-based; how it was run: as §1
# [8] = test system: HeLa; assay: Induction of apoptosis in human HeLa cells assessed as PARP cleavage after 24 to 48 hrs by Western blot analysis; assay type: functional, cell-based; how it was run: as §1
# [9] = test system: HeLa; assay: Cell cycle arrest in human HeLa cells assessed as accumulation at G2 phase at 0.5 uM after 48 hrs using propidium iodide staining by FACS analysis; assay type: functional; how it was run: as §2
# [10] = test system: HeLa; assay: Cell cycle arrest in human HeLa cells assessed as accumulation at G1 phase at 0.5 uM after 48 hrs using propidium iodide staining by FACS analysis; assay type: functional; how it was run: as §2
# [11] = test system: HeLa; assay: Induction of apoptosis in human HeLa cells assessed as caspase 3 cleavage at 0.5 uM; assay type: functional, cell-based; conditions: TDE = time-dependent effect; how it was run: as §1
# [12] = test system: HeLa; assay: Cell cycle arrest in human HeLa cells assessed as accumulation at S phase at 0.5 uM after 48 hrs using propidium iodide staining by FACS analysis; assay type: functional; how it was run: as §2
# [13] = test system: HeLa; assay: Cell cycle arrest at G2/M phase in human HeLa cells assessed as decrease in cyclin A expression at 0.5 uM after 48 hrs by Western blot analysis; assay type: functional, cell-based; how it was run: as §1
# [14] = test system: HeLa; assay: Inhibition of microtubule assembly in human HeLa cells assessed as loss of stabilization of microtubule bundles by immunofluorescence staining; assay type: cell-based
# How it was run: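 HeLa cells given 0.25 µM for 24 h alongside DMSO vehicle and 0.1 µM taxol controls. Indirect immunofluorescence with anti-α-tubulin and an Alexa Fluor 488 secondary antibody; microtubule network imaged by spectral confocal microscopy.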
# [15] = test system: HeLa; assay: Cell cycle arrest in human HeLa cells assessed as accumulation at S phase at 0.5 uM after 12 hrs using propidium iodide staining by FACS analysis; assay type: functional; how it was run: as §2
# [16] = test system: HeLa; assay: Cell cycle arrest in human HeLa cells assessed as accumulation at S phase at 0.5 uM after 24 hrs using propidium iodide staining by FACS analysis; assay type: functional; how it was run: as §2
# [17] = test system: HeLa; assay: Induction of apoptosis in human HeLa cells assessed as breakdown of nuclei by immunostaining method; assay type: functional, cell-based
# How it was run: (§3)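 HeLa cells exposed to 0.5 µM for 48 h. Microtubules stained with anti-α-tubulin and an Alexa Fluor 488 secondary antibody, DNA with TO-PRO-3 iodide. Fragmented nuclei scored by confocal microscopy.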
# [18] = test system: HeLa; assay: Cell cycle arrest in human HeLa cells assessed as accumulation at sub G1 phase at 0.5 uM after 48 hrs using propidium iodide staining by FACS analysis; assay type: functional; how it was run: as §2
# [19] = test system: HeLa; assay: Cell cycle arrest in human HeLa cells assessed as accumulation at G1 phase at 0.5 uM after 24 hrs using propidium iodide staining by FACS analysis; assay type: functional; how it was run: as §2
# [20] = test system: HeLa; assay: Cell cycle arrest in human HeLa cells assessed as accumulation at sub G1 phase at 0.5 uM after 24 hrs using propidium iodide staining by FACS analysis; assay type: functional; how it was run: as §2
# [21] = test system: HeLa; assay: Cell cycle arrest in human HeLa cells assessed as accumulation at G2 phase at 0.5 uM after 24 hrs using propidium iodide staining by FACS analysis; assay type: functional; how it was run: as §2
# [22] = test system: HeLa; assay: Induction of apoptosis in human HeLa cells assessed as fragmentation of chromosomal DNA by immunostaining method; assay type: functional, cell-based; how it was run: as §3
# [23] = test system: HeLa; assay: Cell cycle arrest in human HeLa cells assessed as accumulation at sub G1 phase at 0.5 uM after 12 hrs using propidium iodide staining by FACS analysis; assay type: functional; how it was run: as §2
structure (smiles),measurement,setting,value
CC(=O)O[C@H]1C(=O)[C@@]2(C)[C@H]([C@H](OC(=O)c3ccccc3)[C@]3(O)C[C@H](OC(=O)[C@H](O)[C@@H](NC(=O)c4ccccc4)c4ccccc4)C(C)=C1C3(C)C)[C@]1(OC(C)=O)CO[C@@H]1C[C@@H]2O,Activity,[1],inactive
same,Activity,[2],Active
COc1cc([C@@H]2c3cc4c(cc3C[C@H]3COC(=O)[C@@H]32)OCO4)cc(OC)c1OC [DESOXYPODOPHYLLOTOXIN],Activity,[3],tde
same,Activity,[4],58.9%
same,Activity,[5],Active
same,Activity,[6],12%
same,Activity,[7],Active
same,Activity,[8],Active
same,Activity,[1],Dose-dependent effect
same,Activity,[9],82.1%
same,Activity,[10],6.8%
same,Activity,[11],tde
same,Activity,[12],11%
same,Activity,[13],Active
same,Activity,[14],inactive
same,Activity,[15],28.9%
same,Activity,[16],8.6%
same,Activity,[17],Active
same,Activity,[18],29.7%
same,Activity,[19],3.5%
same,Activity,[20],4.5%
same,Activity,[21],87.8%
same,Activity,[22],Active
same,Activity,[23],0.2%
